# Compound activity (PubChem BioAssay)
# Furin inhibitor = blocks human furin protease activity; P09958; purified furin, fluorogenic substrate cleavage; inhibition, % at 20 µM or 30 µM; actives 0.061% (n = 220,000); AID 463115; in the data active means inhibition above about 25%
# Target sequence (P09958 108-714 limits assumed): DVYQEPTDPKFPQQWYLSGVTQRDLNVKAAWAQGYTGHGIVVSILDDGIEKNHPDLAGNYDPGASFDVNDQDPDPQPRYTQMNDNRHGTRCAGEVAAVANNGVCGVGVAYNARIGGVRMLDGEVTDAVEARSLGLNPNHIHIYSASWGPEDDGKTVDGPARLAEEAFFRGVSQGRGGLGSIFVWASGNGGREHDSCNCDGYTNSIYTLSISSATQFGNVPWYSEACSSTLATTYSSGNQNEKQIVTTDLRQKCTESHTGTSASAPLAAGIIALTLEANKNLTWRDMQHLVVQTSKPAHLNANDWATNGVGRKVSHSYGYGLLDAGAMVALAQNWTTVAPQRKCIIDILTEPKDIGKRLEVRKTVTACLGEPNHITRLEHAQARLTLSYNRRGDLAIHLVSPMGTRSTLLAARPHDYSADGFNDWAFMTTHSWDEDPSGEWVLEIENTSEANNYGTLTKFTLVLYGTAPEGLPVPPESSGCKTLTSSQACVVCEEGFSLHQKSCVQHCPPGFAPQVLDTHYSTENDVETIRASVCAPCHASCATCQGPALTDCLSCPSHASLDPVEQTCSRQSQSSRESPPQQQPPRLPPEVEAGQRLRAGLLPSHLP
# Dynein transport = dynein cargo transport inhibition; z-score, hits read low; actives 0.47% (n = 220,000); AID 1381; 3617.4 mouse cells, GR-EGFP nuclear translocation imaging; test concentration mostly 20 µM; stimulated with dexamethasone, 1 µM; stronger effect = lower value;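 active means plate z-score of nuclear minus cytoplasmic receptor signal below a set negative limit, without overly bright fluorescence or cell loss, cut at about -3.5 in these data, passing the limit was not always enough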;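 further: z-score of nuclear minus cytoplasmic ring GR-EGFP intensity difference per well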
#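 Schedule: 48 h induction, then 1 h compound, then 30 min agonist, 37 °C. Buffer or medium: tetracycline-free induction medium containing charcoal-stripped FBS. Reagent: 1.0 µM final dexamethasone stimulus. Evaluation: nuclear versus cytoplasmic GR-EGFP signal, averaged per well. Signal: high-content fluorescence imaging after fixation.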
# Autophagy mod = modulators of autophagy. MEF GFP-LC3 puncta imaging; test concentration mostly 10 µM. calls only at 10 µM (by protocol). actives 0.98% (n = 190,000). AID 463193;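 active means percentage of spot-positive cells more than 3 SD above its plate mean, without a fluorescence outlier flag or 80% toxicity; inconclusive means no clear call, values can overlap the other calls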;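 further: spot-positive cell cutoff set from DMSO-treated cells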
# Insulin prom up = MIN6 insulin promoter up-regulation | AID 1625 | actives 0.3% (n = 190,000) | MIN6 insulin promoter-GFP reporter, high-content imaging; stronger effect = higher value | z-score at 5 µM;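 active means z-score above 3 at 5 µM with at least 500 cells counted in the well; inconclusive means wells under 500 cells, flagged as cytotoxic or low count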
# Insulin prom inh = TRM-6 insulin promoter activity inhibition. TRM-6 cells, insulin promoter-eGFP reporter, imaging; reporter expression induced with tamoxifen. inhibition, % at 2 µM. actives 0.9% (n = 130,000);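 active means inhibition above the mean plus 3 SD, with well images judged a real hit on visual review, cut at about 60% in these data, passing the limit was not always enough; inconclusive means inhibition over the cutoff but images rejected on review; inactive means inhibition not above the cutoff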
# HSV replic up = HSV replication enhancement. HSV replication augmentation in cells, fold increase. maximum fold increase. actives 0.005% (n = 220,000); in the data active means maximum fold increase above about 1.5; inconclusive means no clear call, values can overlap the other calls; tested in PC3 cells
# * marks the source's active call; other numbers are inactive results; i = inactive; ? = inconclusive; . = no result given; + = active, no number. Compounds with a hit are over-represented: about 2% of the library has one in this group of screens.
SMILES,Furin inhibitor,Dynein transport,Autophagy mod,Insulin prom up,Insulin prom inh,HSV replic up
Cc1nc2sc(C(=O)OC(C)C)c(N)c2c(C)c1C,-29.7,0.0858,i,-0.25,100.0*,i
Cc1cccc2cc(C#N)c(SCC(=O)Nc3ccccc3N3CCOCC3)nc12,-15.6,0.289,i,1.27,-92.3,i
O=C(CN1C(=O)C2C3C=CC(C3)C2C1=O)Nc1cccc(S(=O)(=O)N2CCCC2)c1 (stereo not given),-21.6,0.407,i,0.33,100.0*,i
CC(C)=NNc1nc2c(c(=O)n(C)c(=O)n2C)n1CCc1ccccc1,-4.0,1.86,i,4.22*,.,i
Oc1ccc(Nc2nc3ccccc3nc2Nc2ccc(O)cc2)cc1,-2.1,-3.35,+,-0.35,-256.5,i
N=c1occ(C(=O)c2cc(F)ccc2O)cc1C(=O)NC1CCCCC1,-17.3,-0.86,i,0.5,35.1,i
O=C(COC(=O)CCSc1ccc(Cl)cc1)NCc1ccccc1Cl,3.9,-0.248,i,-0.23,66.7*,i
O=C(NNc1ncc(C(F)(F)F)cc1Cl)c1c(Cl)cccc1Cl,-9.4,3.46,+,1.48,26.5,i
C(=C1/CCCC2=C1Nc1ncnn1C2c1ccccc1)/c1ccccc1 (stereo not given),-15.0,1.26,i,0.11,73.0*,i
Nc1ccc(Nc2ccccc2N)cc1,-24.7,-1.12,i,0.33,.,i
C#CCN1C(=O)S/C(=C/C=C/c2ccc(N(C)C)cc2)C1=O,2.5,-0.77,+,-0.43,-270.4,?
Clc1nssc1=Nc1ccc(Br)cc1,-34.0,-0.818,i,-0.76,21.4,i
COc1ccc(CS(=O)c2nc(C)cc(C)c2S(C)(=O)=O)cc1 (stereo not given),-16.6,-0.00679,i,-0.08,-54.5,i
Cc1ccc(C)c(SCC(=O)NC(=O)Nc2ccc3c(c2)OCCO3)c1,-34.0,-0.489,i,.,80.0*,i
Clc1ccc(-c2nnnn2-c2ccc(Cl)cc2)cc1,-16.9,-0.497,.,-0.04,.,i
CCOc1ccc(-n2c(N)c(-c3nc4ccccc4n3C)c3nc4ccccc4nc32)cc1,-1.6,-0.201,+,0.08,.,i
CC(=O)Nc1ccc(NC(=O)/C=C/c2cccc(C(F)(F)F)c2)cc1,-10.8,-0.359,i,-0.21,-6.7,i
c1ccc(Oc2nnc(-c3cccs3)c3ccccc23)cc1,-10.5,0.0375,i,0.32,23.3,i
CCOC(=O)c1ccc(NC(=O)Cn2nnc(-c3ccccc3F)n2)cc1,-9.4,0.242,i,-1.1,-11.1,i
O=c1c2ccccc2nnn1COc1cccc(Cl)c1,-28.3,0.896,i,-0.55,.,i
O=C(NCc1ccc2c(c1)OCO2)C1(S(=O)(=O)c2ccccc2)CC1,-11.4,0.122,i,.,93.3*,i
O=C(Nc1ccc2c(c1)OCO2)C1CCCN1C(=O)OCc1ccccc1 (stereo not given),-14.6,1.29,i,-0.97,-33.3,i
CCCCOc1ccccc1NC(=O)Cn1c(-c2nonc2N)nc2ccccc21,-16.2,-0.245,+,-0.8,.,i
c1ccc2c(c1)C(=Nn1cnnc1)c1ccccc1-2,26.3*,0.25,i,-0.2,12.5,i
Cn1c(/C(C#N)=C/c2ccc(-c3ccc(S(N)(=O)=O)cc3)o2)nc2ccccc21,9.0,6.21,+,.,4.0,.
SMILES,Furin inhibitor,Dynein transport,Autophagy mod,Insulin prom up,Insulin prom inh,HSV replic up
Cc1ccc(N2CCN(C(=O)N3CCCC3)CC2)cc1Cl,-22.6,0.333,i,-0.48,42.9,i
Fc1ccccc1Oc1nc(-c2ccncc2)nc2ccccc12,-4.3,-0.184,.,0.4,.,i
N#Cc1cc2ccccc2nc1SCC(=O)Nc1ccccc1N1CCOCC1,-20.8,0.37,+,-0.12,-18.2,.
Cc1nnc(-c2cnn(C)c2N)n1Cc1cccc(Cl)c1,-24.2,-0.898,i,0.62,89.3*,i
CC1(C)CC(=O)C(C=Nc2ccc(Cl)cn2)=C(O)C1,53.1*,1.03,i,.,-11.1,i
COC(=O)c1ccc2c(=O)n(-c3ccccc3F)c(=S)[nH]c2c1,-23.6,-0.71,i,0.81,100.0*,i
COCCN1C=C(C(=O)OC)C(c2ccc(OC)c(OC)c2)C(C(=O)OC)=C1,-23.4,0.475,i,1.14,70.6*,i
